Assay results published in ChEMBL document CHEMBL1770048, “Synthesis and biological evaluation of a diazepanone-based library of liposidomycins analogs as MraY inhibitors” (Eur J Med Chem, 2011).
pIC50: −log10 of the molar value.

How the values were obtained:
Staphylococcus aureus [1] = assay: Inhibition of Staphylococcus aureus MurG assessed as residual activity of enzyme at 2 mM after 30 mins
In short: (§1)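 MurG reaction in 12.5 μl: 200 mM Tris-HCl pH 7.5, 10 mM MgCl₂, 16 μM UDP-[¹⁴C]GlcNAc, 16 μM lipid I analog, 30% (v/v) DMSO (final) plus MurG. Run 30 min at 37 °C, stopped by 3 min boiling, lyophilized, redissolved in 2-propanol/NH₄OH/water (6:3:1). Lipid II resolved by silica TLC in the same solvent and counted by radioactivity scanning. Residual activity versus no-inhibitor control; IC50 from 7 concentrations.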

[2] = target: T1, Phospho-N-acetylmuramoyl-pentapeptide-transferase (Staphylococcus aureus, UniProt P0C1R8); assay: Inhibition of Staphylococcus aureus MraY after 30 mins
T1 sequence (P0C1R8 whole entry): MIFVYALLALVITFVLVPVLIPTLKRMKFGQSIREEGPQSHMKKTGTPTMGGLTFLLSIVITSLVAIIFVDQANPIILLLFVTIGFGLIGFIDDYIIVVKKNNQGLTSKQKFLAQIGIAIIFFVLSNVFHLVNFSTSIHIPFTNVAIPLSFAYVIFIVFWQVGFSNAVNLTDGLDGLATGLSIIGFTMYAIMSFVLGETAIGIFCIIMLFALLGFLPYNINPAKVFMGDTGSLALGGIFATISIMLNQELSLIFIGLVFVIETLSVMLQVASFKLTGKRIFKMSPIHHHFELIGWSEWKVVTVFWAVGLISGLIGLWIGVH
In short: (§2)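 Started with enzyme, 30 min at 37 °C with shaking, stopped at 100 °C for 1 min. Lipid I separated from substrate by silica TLC (2-propanol/NH₄OH/water 6:3:1), spots quantified by radioactivity scanning. Residual activity relative to no-inhibitor control; IC50 from 7 inhibitor concentrations.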

[3] = Inhibition of Staphylococcus aureus MurG after 30 mins; in short: as §1
Staphylococcus aureus [4] = assay: Inhibition of Staphylococcus aureus MurG assessed as residual activity of enzyme at 1 mM after 30 mins; in short: as §1
[5] = target: T2, Phospho-N-acetylmuramoyl-pentapeptide-transferase (Staphylococcus aureus) (UniProt P0C1R8); assay: Inhibition of Staphylococcus aureus MraY assessed as residual activity of enzyme at 2 mM after 30 mins; conditions: 1 mM, in the assay text read “at 1 mM” for “at 2 mM”; in short: as §2
T2 sequence (whole entry): T1 sequence (P0C1R8 whole entry)

[6] = target: T2, Phospho-N-acetylmuramoyl-pentapeptide-transferase (Staphylococcus aureus); assay: Inhibition of Staphylococcus aureus MraY assessed as residual activity of enzyme at 1 mM after 30 mins; in short: as §2

| Structure (SMILES) | Activity (Staphylococcus aureus [1]) [%] | pIC50 [2] | pIC50 [3] | further results |
| --- | --- | --- | --- | --- |
| CCCCCCCCCCCCCCCC(=O)O[C@H]1CN(CCCCCn2ccc(=O)[nH]c2=O)[C@@H](CO)C(=O)N[C@@H]1CO[Si](c1ccccc1)(c1ccccc1)C(C)(C)C | 66 | 3.42 |  |  |
| CCCCCCCCCCCCCCCC(=O)O[C@H]1CN(CCCCCn2ccc(=O)[nH]c2=O)[C@@H](CO[C@@H]2O[C@H](CN)[C@@H](O)[C@H]2O)C(=O)N[C@@H]1CO[Si](c1ccccc1)(c1ccccc1)C(C)(C)C |  | 3.92 | 3.73 |  |
| CCCCCCCCCCCCCCCC(=O)O[C@H]1CN(CCCCCn2ccc(=O)[nH]c2=O)[C@@H](CO[C@@H]2O[C@H](CN)[C@H]3OC(CC)(CC)O[C@@H]23)C(=O)N[C@@H]1CO[C@@H]1O[C@H](CN)[C@H]2OC(CC)(CC)O[C@@H]12 |  | 3.51 | 4.00 |  |
| CC(C)(C)[Si](OC[C@H]1NC(=O)[C@H](COCc2ccccc2)N(CCCCCn2ccc(=O)[nH]c2=O)C[C@@H]1O)(c1ccccc1)c1ccccc1 |  | 2.80 |  | Activity (Staphylococcus aureus [4]): 100% |
| CCCCCCCCCCCCCCCC(=O)O[C@H]1CN(CCCCCn2ccc(=O)[nH]c2=O)[C@@H](CO[C@@H]2O[C@H](CN=[N+]=[N-])[C@H]3OC(CC)(CC)O[C@@H]23)C(=O)N[C@@H]1CO[C@@H]1O[C@H](CN=[N+]=[N-])[C@H]2OC(CC)(CC)O[C@@H]12 | 87 | 3.38 |  |  |
| CCCCCCCCCCCCCCCC(=O)O[C@H]1CN(CCCCCn2ccc(=O)[nH]c2=O)[C@@H](CO[C@@H]2O[C@H](CN)[C@H]3OC(CC)(CC)O[C@@H]23)C(=O)N[C@@H]1CO[Si](c1ccccc1)(c1ccccc1)C(C)(C)C |  | 3.21 | 3.96 |  |
| CCCCCCCCCCCCCCCC(=O)O[C@H]1CN(CCCCCn2ccc(=O)[nH]c2=O)[C@@H](CO[C@@H]2O[C@H](CN=[N+]=[N-])[C@H]3OC(CC)(CC)O[C@@H]23)C(=O)N[C@@H]1CO[Si](c1ccccc1)(c1ccccc1)C(C)(C)C | 100 | 3.72 |  |  |
| CCCCCCCCCCCCCCCC(=O)O[C@H]1CN(CCCCCn2ccc(=O)[nH]c2=O)[C@@H](CO[C@@H]2O[C@H](CN)[C@@H](O)[C@H]2O)C(=O)N[C@@H]1CO[C@@H]1O[C@H](CN)[C@@H](O)[C@H]1O |  | 2.55 | 3.89 |  |
| CCCCCCCCCCCCCCCC(=O)O[C@H]1CN(CCCCCn2ccc(=O)[nH]c2=O)[C@@H](CO)C(=O)N[C@@H]1CO | 100 | 3.57 |  |  |
| CCCCCCCCCCCCCCCC(=O)O[C@H]1CN(C)[C@@H](CO[C@@H]2O[C@H](CN)[C@@H](O)[C@H]2O)C(=O)N[C@@H]1CO[Si](c1ccccc1)(c1ccccc1)C(C)(C)C |  |  | 3.82 | Activity [5]: 66% |
| CCCCCCCCCCCCCCCC(=O)O[C@H]1CN(C)[C@@H](CO)C(=O)N[C@@H]1CO |  | 2.76 |  |  |
| CCCCCCCCCCCCCCCC(=O)O[C@H]1CN(CCCCCn2ccc(=O)[nH]c2=O)[C@@H](CO[C@@H]2O[C@H](CN)[C@@H](O)[C@H]2O)C(=O)N[C@@H]1CO |  | 3.66 | 3.28 |  |
| CCCCCCCCCCCCCCCC(=O)O[C@H]1CN(C)[C@@H](CO[C@@H]2O[C@H](CN)[C@@H](O)[C@H]2O)C(=O)N[C@@H]1CO | 100 |  |  | Activity [6]: 75% |
| CCCCCCCCCCCCCCCC(=O)O[C@H]1CN(C)[C@@H](CO[C@@H]2O[C@H](CN)[C@H]3OC(CC)(CC)O[C@@H]23)C(=O)N[C@@H]1CO[Si](c1ccccc1)(c1ccccc1)C(C)(C)C |  | 3.00 |  |  |
| CCCCCCCCCCCCCCCC(=O)O[C@H]1CN(CCCCCn2ccc(=O)[nH]c2=O)[C@@H](COCc2ccccc2)C(=O)N[C@@H]1CO[Si](c1ccccc1)(c1ccccc1)C(C)(C)C | 100 | 2.85 |  |  |
